{"source": "ChEMBL document CHEMBL1156480", "about": "“Insensitivity to Abeta42-lowering nonsteroidal anti-inflammatory drugs and gamma-secretase inhibitors is common among aggressive presenilin-1 mutations” (J Biol Chem, 2007)", "key": {"[1]": {"biological_target": "Presenilin-1 (Homo sapiens) (UniProt P49768)", "experiment": "Reduction of human wild type PS1-induced amyloid beta-40 level in CHO cells overexpressing human APP751 at 0.1 nM after 24 hrs by liquid phase electrochemiluminescence assay relative to control", "assay_type": "cell-based", "parameters": "scale not given: the % may be the effect or the level left"}, "[2]": {"tested_on": "CHO", "experiment": "Reduction of human PS1 delta exon9 mutant-induced amyloid beta-40 level in CHO cells overexpressing human APP751 at 0.1 nM after 24 hrs by liquid phase electrochemiluminescence assay relative to control", "assay_type": "cell-based", "parameters": "scale not given: the % may be the effect or the level left", "summary_of_the_method": "(§1)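 APP751 CHO cells stably expressing PS1-ΔExon9, PS1-L166P or PS1-WT, cultured in parallel in serum-containing medium. Treated 24 h with increasing γ-secretase inhibitor concentrations or DMSO. Conditioned-media Abeta40/Abeta42 quantified by LPECL against synthetic peptide standards (16–2000 pg/ml). Duplicates normalized to DMSO. n = 3, one-way ANOVA with Dunnett's test versus PS1-WT.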"}, "[3]": {"tested_on": "Presenilin-1 (Homo sapiens), P49768 [L166P]", "experiment": "Reduction of human PS1 L166P mutant-induced amyloid beta-40 level in CHO cells overexpressing human APP751 at 0.1 nM after 24 hrs by liquid phase electrochemiluminescence assay relative to control", "assay_type": "cell-based", "parameters": "scale not given: the % may be the effect or the level left", "summary_of_the_method": "as §1"}, "[4]": {"biological_target": "Presenilin-1 (Homo sapiens) (UniProt P49768)", "experiment": "Reduction of human wild type PS1-induced amyloid beta-40 level in CHO cells overexpressing human APP751 at 0.2 nM after 24 hrs by liquid phase electrochemiluminescence assay relative to control", "assay_type": "cell-based", "parameters": "scale not given: the % may be the effect or the level left"}, "[5]": {"tested_on": "CHO", "experiment": "Reduction of human PS1 delta exon9 mutant-induced amyloid beta-40 level in CHO cells overexpressing human APP751 at 0.2 nM after 24 hrs by liquid phase electrochemiluminescence assay relative to control", "assay_type": "cell-based", "parameters": "scale not given: the % may be the effect or the level left", "summary_of_the_method": "as §1"}, "[6]": {"tested_on": "Presenilin-1 (Homo sapiens), P49768 [L166P]", "experiment": "Reduction of human PS1 L166P mutant-induced amyloid beta42 level in CHO cells overexpressing human APP751 at 0.2 nM after 24 hrs by liquid phase electrochemiluminescence assay relative to control", "assay_type": "cell-based", "parameters": "scale not given: the % may be the effect or the level left", "summary_of_the_method": "as §1"}, "[7]": {"biological_target": "Presenilin-1 (Homo sapiens) (UniProt P49768)", "experiment": "Reduction of human wild type PS1-induced amyloid beta-42 level in CHO cells overexpressing human APP751 at 0.5 nM after 24 hrs by liquid phase electrochemiluminescence assay relative to control", "assay_type": "cell-based", "parameters": "scale not given: the % may be the effect or the level left"}, "[8]": {"tested_on": "CHO", "experiment": "Reduction of human PS1 delta exon9 mutant-induced amyloid beta42 level in CHO cells overexpressing human APP751 at 0.5 nM after 24 hrs by liquid phase electrochemiluminescence assay relative to control", "assay_type": "cell-based", "parameters": "scale not given: the % may be the effect or the level left"}, "[9]": {"tested_on": "Presenilin-1 (Homo sapiens), P49768 [L166P]", "experiment": "Reduction of human PS1 L166P mutant-induced amyloid beta42 level in CHO cells overexpressing human APP751 at 0.5 nM after 24 hrs by liquid phase electrochemiluminescence assay relative to control", "assay_type": "cell-based", "parameters": "scale not given: the % may be the effect or the level left", "summary_of_the_method": "as §1"}, "[10]": {"tested_on": "Mus musculus", "experiment": "Reduction of amyloid beta-42 level in Tg2576 mouse brain at 10 mg/kg, po after 3 hrs by ELISA relative to control", "assay_type": "functional", "parameters": "scale not given: the % may be the effect or the level left", "summary_of_the_method": "(§2)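 Mice given one oral 10 mg/kg dose in 0.5% tylose, or vehicle alone; the lines cover 5-month-old Tg2576 (Swedish APP) mice and 2-month-old APPPS1 (Swedish APP + human PS1-L166P, Thy-1 promoter) mice. Killed 3 h post-dose. Brain homogenized in Tris buffer with 0.2% Triton X-100 and spun 1 h at 200,000 x g. Soluble supernatant Abeta40 (6E10 capture) and Abeta42 measured by sandwich ELISA. n = 4–6, paired t-test.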"}, "[11]": {"tested_on": "Mus musculus", "experiment": "Reduction of amyloid beta-40 level in Swedish APP and human PS1-L166P APPPS1 transgenic mouse brain at 10 mg/kg, po after 3 hrs by ELISA relative to control", "assay_type": "functional", "parameters": "scale not given: the % may be the effect or the level left", "summary_of_the_method": "as §2"}, "[12]": {"tested_on": "Mus musculus", "experiment": "Reduction of amyloid beta42 level in Swedish APP and human PS1-L166P APPPS1 transgenic mouse brain at 10 mg/kg, po after 3 hrs by ELISA relative to control", "assay_type": "functional", "parameters": "scale not given: the % may be the effect or the level left", "summary_of_the_method": "as §2"}, "[13]": {"experiment": "Reduction of human PS1 delta exon9 mutant-induced amyloid beta-42 level in CHO cells overexpressing human APP751after 24 hrs by liquid phase electrochemiluminescence assay relative to control", "assay_type": "cell-based"}, "[14]": {"experiment": "Reduction of human PS1 delta exon9 mutant-induced amyloid beta-40 level in CHO cells overexpressing human APP751after 24 hrs by liquid phase electrochemiluminescence assay relative to control", "assay_type": "cell-based"}, "[15]": {"tested_on": "Mus musculus", "experiment": "Reduction of amyloid beta40 level in Tg2576 mouse brain at 10 mg/kg, po after 3 hrs by ELISA", "assay_type": "functional", "summary_of_the_method": "as §2"}, "[16]": {"tested_on": "Mus musculus", "experiment": "Reduction of amyloid beta-42 level in Tg2576 mouse brain at 10 mg/kg, po after 3 hrs by ELISA", "assay_type": "functional", "summary_of_the_method": "as §2"}, "[17]": {"tested_on": "Mus musculus", "experiment": "Reduction of amyloid beta-40 level in Swedish APP and human PS1-L166P APPPS1 transgenic mouse brain at 10 mg/kg, po after 3 hrs by ELISA", "assay_type": "functional", "summary_of_the_method": "as §2"}, "[18]": {"tested_on": "Mus musculus", "experiment": "Reduction of amyloid beta-42 level in Swedish APP and human PS1-L166P APPPS1 transgenic mouse brain at 10 mg/kg, po after 3 hrs by ELISA", "assay_type": "functional", "summary_of_the_method": "as §2"}, "[19]": {"tested_on": "Mus musculus", "experiment": "Reduction of amyloid beta-40 level in Tg2576 mouse brain at 10 mg/kg, po after 3 hrs by ELISA relative to control", "assay_type": "functional", "parameters": "scale not given: the % may be the effect or the level left", "summary_of_the_method": "as §2"}, "[20]": {"tested_on": "Presenilin-1 (Homo sapiens), P49768 [L166P]", "experiment": "Reduction of human PS1 L166P mutant-induced amyloid beta40 level in CHO cells overexpressing human APP751 at 0.2 nM after 24 hrs by liquid phase electrochemiluminescence assay relative to control", "assay_type": "cell-based", "parameters": "scale not given: the % may be the effect or the level left", "summary_of_the_method": "as §1"}, "[21]": {"biological_target": "Presenilin-1 (Homo sapiens) (UniProt P49768)", "experiment": "Reduction of human wild type PS1-induced amyloid beta40 level in CHO cells overexpressing human APP751 at 0.5 nM after 24 hrs by liquid phase electrochemiluminescence assay relative to control", "assay_type": "cell-based", "parameters": "scale not given: the % may be the effect or the level left"}, "[22]": {"tested_on": "CHO", "experiment": "Reduction of human PS1 delta exon9 mutant-induced amyloid beta40 level in CHO cells overexpressing human APP751 at 0.5 nM after 24 hrs by liquid phase electrochemiluminescence assay relative to control", "assay_type": "cell-based", "parameters": "scale not given: the % may be the effect or the level left"}, "[23]": {"tested_on": "Presenilin-1 (Homo sapiens), P49768 [L166P]", "experiment": "Reduction of human PS1 L166P mutant-induced amyloid beta40 level in CHO cells overexpressing human APP751 at 0.5 nM after 24 hrs by liquid phase electrochemiluminescence assay relative to control", "assay_type": "cell-based", "parameters": "scale not given: the % may be the effect or the level left", "summary_of_the_method": "as §1"}, "[24]": {"biological_target": "Presenilin-1 (Homo sapiens) (UniProt P49768)", "experiment": "Reduction of human wild type PS1-induced amyloid beta42 level in CHO cells overexpressing human APP751 at 0.1 nM after 24 hrs by liquid phase electrochemiluminescence assay relative to control", "assay_type": "cell-based", "parameters": "scale not given: the % may be the effect or the level left"}, "[25]": {"tested_on": "CHO", "experiment": "Reduction of human PS1 delta exon9 mutant-induced amyloid beta42 level in CHO cells overexpressing human APP751 at 0.1 nM after 24 hrs by liquid phase electrochemiluminescence assay relative to control", "assay_type": "cell-based", "parameters": "scale not given: the % may be the effect or the level left"}, "[26]": {"tested_on": "Presenilin-1 (Homo sapiens), P49768 [L166P]", "experiment": "Reduction of human PS1 L166P mutant-induced amyloid beta42 level in CHO cells overexpressing human APP751 at 0.1 nM after 24 hrs by liquid phase electrochemiluminescence assay relative to control", "assay_type": "cell-based", "parameters": "scale not given: the % may be the effect or the level left", "summary_of_the_method": "as §1"}, "[27]": {"biological_target": "Presenilin-1 (Homo sapiens) (UniProt P49768)", "experiment": "Reduction of human wild type PS1-induced amyloid beta42 level in CHO cells overexpressing human APP751 at 0.2 nM after 24 hrs by liquid phase electrochemiluminescence assay relative to control", "assay_type": "cell-based", "parameters": "scale not given: the % may be the effect or the level left"}, "[28]": {"tested_on": "CHO", "experiment": "Reduction of human PS1 delta exon9 mutant-induced amyloid beta42 level in CHO cells overexpressing human APP751 at 0.2 nM after 24 hrs by liquid phase electrochemiluminescence assay relative to control", "assay_type": "cell-based", "parameters": "scale not given: the % may be the effect or the level left"}}}
{"smiles": "C[C@H](NC(=O)[C@@H](O)c1cc(F)cc(F)c1)C(=O)N[C@@H]1C(=O)N(C)c2ccccc2-c2ccccc21", "values": [{"measurement": "Activity", "setting": "[1]", "result": 64.2, "unit": "%"}, {"measurement": "Activity", "setting": "[2]", "result": 92.6, "unit": "%"}, {"measurement": "Activity", "setting": "[3]", "result": 66.6, "unit": "%"}, {"measurement": "Activity", "setting": "[4]", "result": 15.8, "unit": "%"}, {"measurement": "Activity", "setting": "[5]", "result": 72.9, "unit": "%"}, {"measurement": "Activity", "setting": "[6]", "result": 57.7, "unit": "%"}, {"measurement": "Activity", "setting": "[7]", "result": 4.75, "unit": "%"}, {"measurement": "Activity", "setting": "[8]", "result": 26.5, "unit": "%"}, {"measurement": "Activity", "setting": "[9]", "result": 28.7, "unit": "%"}, {"measurement": "Activity", "setting": "[10]", "result": 89, "unit": "%"}, {"measurement": "Activity", "setting": "[11]", "result": 81.2, "unit": "%"}, {"measurement": "Activity", "setting": "[12]", "result": 17.1, "unit": "%"}, {"measurement": "EC50", "setting": "[13]", "result": 0.352, "unit": "nM"}, {"measurement": "EC50", "setting": "[14]", "result": 0.358, "unit": "nM"}, {"measurement": "Activity", "setting": "[15]", "result": 1.23, "unit": "pmol/g"}, {"measurement": "Activity", "setting": "[16]", "result": 0.21, "unit": "pmol/g"}, {"measurement": "Activity", "setting": "[17]", "result": 0.42, "unit": "pmol/g"}, {"measurement": "Activity", "setting": "[18]", "result": 2.9, "unit": "pmol/g"}, {"measurement": "Activity", "setting": "[19]", "result": 85, "unit": "%"}, {"measurement": "Activity", "setting": "[20]", "result": 36.2, "unit": "%"}, {"measurement": "Activity", "setting": "[21]", "result": 5.6, "unit": "%"}, {"measurement": "Activity", "setting": "[22]", "result": 26.7, "unit": "%"}, {"measurement": "Activity", "setting": "[23]", "result": 11.7, "unit": "%"}, {"measurement": "Activity", "setting": "[24]", "result": 71, "unit": "%"}, {"measurement": "Activity", "setting": "[25]", "result": 94.4, "unit": "%"}, {"measurement": "Activity", "setting": "[26]", "result": 85.2, "unit": "%"}, {"measurement": "Activity", "setting": "[27]", "result": 18.8, "unit": "%"}, {"measurement": "Activity", "setting": "[28]", "result": 72, "unit": "%"}]}
